Assay outcomes: PubChem, several laboratories
Diaph act CS – compounds boosting diaphorase resazurin reduction – biochemical, uHTS, resorufin fluorescence, counter-screen for diaphorase-coupled primary assays, primary screen; Diaphorase/resazurin coupled assay, 16 min; stronger effect = higher value; 1 = vehicle wells, 0 = NADH-free wells; activation factor at 20 µM; actives 0.005% (n = 190,000); AID 1229, 2008;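 active = diaphorase activity raised at least twofold by the compound at 20 µM; inactive = activation factor below 2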
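Test system: Clostridium kluyveri diaphorase, purified enzyme. Buffer or medium: 50 mM HEPES pH 7.4 buffer plus MgCl2 and Tween 20. Also added: 0.114 mM NADH and 0.1 mM resazurin, final amounts. Dosing: compound 20 µM once, DMSO 1%. Schedule: 16 min enzyme reaction, ambient temperature. Detection: fluorescence of resorufin, 544 nm excitation, 590 nm emission.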
Diaphorase inh – diaphorase inhibitors and chemical oxidizers, primary screen, counter-screen for diaphorase-coupled primary assays, biochemical, uHTS, resorufin fluorescence | diaphorase resazurin-to-resorufin fluorescence, NADH, 16 min; bacterial (C. kluyveri) enzyme, not human | inhibition, % at 20 µM | actives 0.69% (n = 190,000) | AID 1217, 2008;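 active = primary screen inhibition at 20 µM above a set limit, cut at about 50% in these data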
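material = Clostridium kluyveri diaphorase enzyme | amount = 0.14 U/mL diaphorase, enzyme working solution | schedule = incubation 16 min, room temperature | detection = fluorescence of resorufin formed from resazurin, Ex 544/Em 590 nm | benchmarks = positive control minus NADH, DMSO neutral control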
WT yeast gro inh – growth inhibition of WT strain, primary screen, mitochondrial fusion inhibitor project, WT and mutant strains, chemical genetic | mitochondrial fusion phenotypic screen | inhibition, % at 10 µM | actives 2.1% (n = 190,000); in the data active = inhibition above about 58%; tested in S. cerevisiae
G6PDH CS – L. mesenteroides G6PDH inhibitors, counter-screen for G6PDH-coupled screening assays, biochemical, Leuconostoc mesenteroides enzyme; glucose-6-phosphate dehydrogenase [Leuconostoc mesenteroides]; Purified L. mesenteroides G6PDH, diaphorase/resazurin coupled fluorescence, 45 min; inhibition, % at 5 µM; actives 0.12% (n = 200,000)
L major viab – Leishmania major promastigote growth inhibition, primary screen | Leishmania major promastigotes, resazurin fluorescence viability | inhibition, % at 10 µM | actives 9% (n = 200,000);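 also: promastigotes grown with compound for 44 hours at 28 °C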
Of the large screens only hits and unclear results are named; the others gave an inactive call. A selection: hits, their analogues and other compounds. The true share with any hit is near 11%. Rule as the data show it, unless noted: active = inhibition above about 50%; inactive = the rest.

N/C(=N\OC(=O)c1ccccc1Cl)c1ccccc1	none
O=S(=O)(c1ccccc1)c1nc(NCc2ccccc2)sc1Cl	none
CC(C)CNC(=O)c1ccccc1NC(=O)CCSc1ccccc1	none
O=C(CCNc1cccc(F)c1)c1cccc([N+](=O)[O-])c1	L major viab 79.7
N#CC1=C(N)N(c2ccccc2)C2=C(C(=O)CCC2)C1c1ccsc1 (stereo not drawn)	L major viab 55
O=C(N/N=C/c1ccc([N+](=O)[O-])o1)c1cc(-c2ccncc2)nc2ccccc12	L major viab 99.3
Cc1cn(C(=O)c2ccccc2)c(=S)n1-c1ccc(Br)cc1	none
O=C(NNC(=S)NC(=O)c1cccs1)c1cccnc1	Diaphorase inh 56.6
C=CCc1c(C)nc(N)[nH]c1=O	none
Cc1ccc(C(=O)O/N=C/c2ccc3c(c2)OCO3)cc1	L major viab 59.0
O=C(NNC(=O)C12CC3CC(CC(C3)C1)C2)c1cnccn1	L major viab 88.7
C1CCC(c2nn3c(-c4n[nH]c5c4CCC5)nnc3s2)CC1	none
Cc1cccc(OCCC(=O)Nc2ccc(C)c(S(=O)(=O)N3CCCCC3)c2)c1	none
O=C(COc1ccc(Cl)cc1Cl)NC(=O)N1CCOCC1	none
CCN1CCN(c2nc3c(c(=O)[nH]c(=O)n3C)n2CCSc2nc3ccccc3s2)CC1	none
CCn1cc(-c2nnnn2-c2ccc(Cl)cc2)c(=O)c2ccccc21	none
CN(Cc1ccc(Cl)s1)C(=O)CCl	L major viab 84.3
COc1ccc(S(=O)(=O)N(C)C)cc1NC(=O)COC(=O)CC1CCCC1	none
Cc1ccc(-c2c(C)n([O-])c3c([n+]2=O)CCCCC3)cc1	none
COC(=O)Cn1c(=NC(=O)c2ccc([N+](=O)[O-])s2)sc2cc(Br)ccc21	L major viab 100
O=C(NCc1ccco1)/C(=C/c1cccc(C(F)(F)F)c1)c1nc2ccccc2[nH]1	L major viab 79.9
CC1CCc2ccccc2N1C(=O)c1cccs1 (stereo not drawn)	none
C[n+]1c2n(c3ccccc31)N=C(c1ccc(-c3ccccc3)cc1)CS2	WT yeast gro inh 87.3, L major viab 100.3
CCn1cc(C(=O)OCc2ccccc2)c(=O)c2ccc(C)nc21	L major viab 77.8
NNc1nc(-c2ccccc2Cl)nc2sc3c(c12)CCCC3	none
CCCCCn1c(N2CCC(Cc3ccccc3)CC2)nc2c1c(=O)[nH]c(=O)n2C	WT yeast gro inh 88, L major viab 99 (no result: Diaph act CS, Diaphorase inh, G6PDH CS)
CCN(CC)c1ccc(C(=O)NC(=S)Nc2cc(S(=O)(=O)N3CCOCC3)ccc2-n2cncn2)cc1	L major viab 68
COc1nc(N/N=C/c2ccc(-c3ccccc3[N+](=O)[O-])o2)nc(N2CCOCC2)n1	L major viab 86
CC(=O)Nc1ccc(C(=O)NCC(=O)OCc2c(F)cccc2Cl)cc1	none
COc1ccc(C(=O)C2CCCN(Cc3c[nH]c4ccccc34)C2)c(OC)c1 (stereo not drawn)	L major viab 62
Cc1ccc(N(CC(=O)NC(C)c2ccccc2)S(=O)(=O)c2cccs2)cc1 (stereo not drawn)	L major viab 89
CCn1cc(/C=N\NC(=O)C2(C)CC2(Cl)Cl)c(C)n1 (stereo not drawn)	none
CCc1[nH]nc2c1C(c1ccsc1)C(C#N)=C(N)O2 (stereo not drawn)	none
O=C(O)c1ccccc1/C=N/N1CCN(C2c3ccccc3-c3ccccc32)CC1	none
COc1ccc(S(=O)(=O)NNC(=O)c2csc(-n3nc(C)cc3C(F)(F)F)n2)cc1	none
CN(/N=C/c1ccc(O)cc1O)c1nc(-c2ccccc2)cc(-c2ccccc2)n1	L major viab 64
Cc1ccn(-c2cc(O)c(-n3ccc(C)n3)cc2O)n1	none
CCOC(=O)c1cnc2ccc(Cl)cc2c1NCCN(C)C	none
CC(C)c1ccccc1-n1c(SCC(=O)N2CCN(c3ccccc3)CC2)nnc1-c1cccnc1	L major viab 96
O=C(N/N=C/c1cc(Br)ccc1O)C(=O)Nc1ccccc1OC(F)(F)C(F)F	L major viab 99
Cc1cccc(NC(=O)c2nc[nH]c2C(=O)Nc2ccccc2[N+](=O)[O-])c1	L major viab 57
